From ChEMBL document CHEMBL3868624, “Design, synthesis, biological evaluation, and molecular modeling studies of chalcone-rivastigmine hybrids as cholinesterase inhibitors” (Bioorg Med Chem, 2017)
The source made the active and inactive calls. The rule behind the calls is not given here.

What was measured:
[1] = Cytotoxicity against human SH-SY5Y cells assessed as cell viability at 25 uM after 48 hrs by MTT assay relative to control; format: toxicity, cell-based; conditions: read-out: Activity
Method in brief: (§1)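 SH-SY5Y cells seeded at 5×10³ per well and grown 16-18 h, then exposed to 6.25, 12.5, 25, 50 or 100 µM compound for 48 h. MTT (2.5 mg/mL solution) was added for 4 h at 37 °C, 5% CO₂. Formazan was dissolved in DMSO and absorbance read at 490 nm. Viability is relative to control, mean ± SEM of experiments in triplicate.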

[2] = Cytotoxicity against human SH-SY5Y cells assessed as cell viability at 100 uM after 48 hrs by MTT assay relative to control; format: toxicity, cell-based; conditions: read-out: Activity; method in brief: as §1
[3] = Cytotoxicity against human SH-SY5Y cells assessed as cell viability at 50 uM after 48 hrs by MTT assay relative to control; format: toxicity, cell-based; conditions: read-out: Activity; method in brief: as §1
[4] = target: T1, Cholinesterase (Homo sapiens, UniProt P06276); experiment: Inhibition of human serum BChE using S-Butyrylthiocholine iodide as substrate at 10 uM preincubated for 15 mins followed by substrate addition by Ellman's method
[5] = Cytotoxicity against human SH-SY5Y cells assessed as cell viability at 12.5 uM after 48 hrs by MTT assay relative to control; format: toxicity, cell-based; conditions: read-out: Activity; method in brief: as §1
[6] = target: T1, Cholinesterase; experiment: Inhibition of human serum BChE using S-Butyrylthiocholine iodide as substrate preincubated for 15 mins followed by substrate addition by Ellman's method
Method in brief: (§2)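 Ellman assay in phosphate buffer pH 8.0 (0.08 M Na₂HPO₄/0.02 M NaH₂PO₄). hAChE at 0.004 U/mL or hBChE at 0.002 U/mL was preincubated with compound for 15 min at 37 °C. DTNB and ATC (hAChE) or BTC (hBChE) were added, each 50 µM final. A412 was read over 5 min and inhibition set against no-compound wells. IC50 from a variable-slope fit, mean ± SD of three independent experiments.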

[7] = Cytotoxicity against human SH-SY5Y cells assessed as cell viability at 6.25 uM after 48 hrs by MTT assay relative to control; format: toxicity, cell-based; conditions: read-out: Activity; method in brief: as §1
[8] = system: SH-SY5Y; experiment: Antioxidant activity against t-BHP-induced oxidative stress in human SH-SY5Y cells assessed as inhibition of ROS production at 1 to 5 uM after 24 hrs by DCFH-DA probe based flow cytometric analysis; format: functional, cell-based
Method in brief: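 SH-SY5Y cells seeded at 5×10^4 per well, left 16-18 h, then exposed to compound for 24 h. Cells were washed in PBS and loaded with 5 μM DCFH-DA together with 100 μM t-BHP in PBS, 30 min at 37 °C, 5% CO2. After washing and resuspension, flow cytometry read ex 488/em 525 nm. Value reported as (FIsample−FIblank)/(FIcontrol−FIblank)×100%, untreated cells as control, curcumin as positive control.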

[9] = target: T2, Acetylcholinesterase (Homo sapiens, UniProt P22303); experiment: Inhibition of human recombinant AChE using acetylthiocholine iodide as substrate preincubated for 15 mins followed by substrate addition by Ellman's method; method in brief: as §2
[10] = target: T2, Acetylcholinesterase; experiment: Non-competitive inhibition of human recombinant AChE using acetylthiocholine iodide as substrate preincubated for 15 mins followed by substrate addition by Lineweaver-Burk plot analysis
Method in brief: (§3)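 For kinetics, hAChE (0.004 U/mL) or hBChE (0.002 U/mL) was preincubated 15 min at 37 °C with inhibitor at three concentrations spanning 100-900 nM. DTNB was then added, followed by ATC or BTC at six serial concentrations from 0.125 to 1 mM. A412 was read for 5 min at 1-min intervals. Km and Vmax came from Michaelis-Menten fits, and mechanism from Lineweaver-Burk plots.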

[11] = target: T1, Cholinesterase; experiment: Non-competitive inhibition of human serum BChE using S-Butyrylthiocholine iodide as substrate preincubated for 15 mins followed by substrate addition by Lineweaver-Burk plot analysis; method in brief: as §3

T1 sequence (P06276 whole entry): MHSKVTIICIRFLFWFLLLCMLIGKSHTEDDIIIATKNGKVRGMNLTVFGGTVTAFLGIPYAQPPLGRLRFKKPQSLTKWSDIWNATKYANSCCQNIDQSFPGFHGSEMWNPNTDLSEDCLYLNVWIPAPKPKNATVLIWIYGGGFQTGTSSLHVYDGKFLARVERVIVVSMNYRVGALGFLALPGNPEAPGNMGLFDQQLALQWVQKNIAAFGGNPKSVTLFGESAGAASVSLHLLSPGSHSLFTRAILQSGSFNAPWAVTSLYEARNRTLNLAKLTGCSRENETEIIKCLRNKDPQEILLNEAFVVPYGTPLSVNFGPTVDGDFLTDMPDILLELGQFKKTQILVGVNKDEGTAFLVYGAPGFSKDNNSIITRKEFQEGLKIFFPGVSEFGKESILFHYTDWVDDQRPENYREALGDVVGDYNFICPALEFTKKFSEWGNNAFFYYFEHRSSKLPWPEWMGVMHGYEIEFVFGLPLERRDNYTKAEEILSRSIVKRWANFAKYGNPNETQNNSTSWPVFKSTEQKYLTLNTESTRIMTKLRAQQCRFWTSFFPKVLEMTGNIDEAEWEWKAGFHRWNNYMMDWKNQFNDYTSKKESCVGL
T2 sequence (P22303 whole entry): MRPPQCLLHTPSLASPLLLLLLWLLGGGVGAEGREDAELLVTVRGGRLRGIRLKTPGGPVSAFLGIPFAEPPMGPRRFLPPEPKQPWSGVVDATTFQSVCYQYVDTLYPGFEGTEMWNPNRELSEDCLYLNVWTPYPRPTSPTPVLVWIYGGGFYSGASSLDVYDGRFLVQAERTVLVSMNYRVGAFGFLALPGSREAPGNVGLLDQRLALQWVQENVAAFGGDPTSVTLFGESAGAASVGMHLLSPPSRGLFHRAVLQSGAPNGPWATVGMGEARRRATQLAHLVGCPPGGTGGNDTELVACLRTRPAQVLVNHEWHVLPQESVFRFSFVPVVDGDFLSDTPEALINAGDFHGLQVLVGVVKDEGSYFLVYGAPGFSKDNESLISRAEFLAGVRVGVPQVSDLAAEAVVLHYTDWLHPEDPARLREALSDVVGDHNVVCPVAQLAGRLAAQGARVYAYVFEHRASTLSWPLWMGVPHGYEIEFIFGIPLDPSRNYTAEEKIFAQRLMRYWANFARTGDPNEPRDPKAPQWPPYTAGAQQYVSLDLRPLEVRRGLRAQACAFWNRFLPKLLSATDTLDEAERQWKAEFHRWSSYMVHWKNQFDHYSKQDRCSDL

| Structure (SMILES) | viability at 48 h, 25 µM [1] | viability at 48 h, 100 µM [2] | viability at 48 h, 50 µM [3] | inhibition [4] | viability at 48 h, 12.5 µM [5] | IC50 [6] | viability at 48 h, 6.25 µM [7] | inhibition [8] | IC50 [9] | Ki [10] | Ki [11] |
| --- | --- | --- | --- | --- | --- | --- | --- | --- | --- | --- | --- |
| CCN(C)C(=O)Oc1cccc(/C=C/C(=O)c2ccc(O)cc2)c1 | 60.2% | 2.97% | 16.6% | > 50% | 88.7% | 2.52 µM | 95.1% | – | – | – | – |
| COc1ccc(/C=C/C(=O)c2cccc(O)c2)cc1 | – | – | – | < 50% | – | – | – | – | – | – | – |
| CC(C)N(C(=O)Oc1cccc(C(=O)/C=C/c2ccc(O)cc2)c1)C(C)C | – | – | – | < 50% | – | – | – | – | – | – | – |
| COc1ccc(/C=C/C(=O)c2cccc(OC(=O)N(C(C)C)C(C)C)c2)cc1 | – | – | – | < 50% | – | – | – | – | – | – | – |
| CCN(C)C(=O)Oc1ccc(/C=C/C(=O)c2cccc(O)c2)cc1 | 67.1% | 0.81% | 16.5% | > 50% | 93.9% | 5.6 µM | 96.1% | – | – | – | – |
| CCN(C)C(=O)Oc1ccccc1C(=O)/C=C/c1ccc(O)cc1 | 64.7% | 52.2% | 51.7% | > 50% | 76.4% | 4.37 to 5.97 µM | 86% | – | – | – | – |
| CN(C)C(=O)Oc1ccccc1C(=O)/C=C/c1ccc(O)cc1 | – | – | – | < 50% | – | – | – | – | – | – | – |
| CN(C)C(=O)Oc1ccc(/C=C/C(=O)c2ccc(O)cc2)cc1 | 60.4% | 13.1% | 28.9% | > 50% | 86.6% | 4.48 µM | 100% | – | – | – | – |
| CCN(C)C(=O)Oc1ccc(C(=O)/C=C/c2ccc(OC)cc2)cc1 | 83.2% | 0.22% | 52.7% | > 50% | 86.1% | 7.36 µM | 95.5% | – | – | – | – |
| CCN(C)C(=O)Oc1ccc(/C=C/C(=O)c2ccc(O)cc2)cc1 | 51.5% | 1.39% | 22.4% | > 50% | 80.8% | 6.08 µM | 91.7% | – | – | – | – |
| CCN(C)C(=O)Oc1ccc(C(=O)/C=C/c2ccc(O)cc2)cc1 | – | – | – | < 50% | – | – | – | – | – | – | – |
| CCN(C)C(=O)Oc1cc(OC(=O)N(C)CC)cc(C(=O)/C=C/c2ccc(O)cc2)c1 | – | – | – | < 50% | – | – | – | – | – | – | – |
| COc1ccc(/C=C/C(=O)c2ccc(OC(=O)N(C)C)cc2)cc1 | – | – | – | < 50% | – | – | – | – | – | – | – |
| CCN(C)C(=O)Oc1cccc(/C=C/C(=O)c2cccc(O)c2)c1 | 53% | 0.16% | 11.2% | > 50% | 88.2% | 2.87 µM | 101% | – | – | – | – |
| CCN(CC)C(=O)Oc1cccc(C(=O)/C=C/c2ccc(OC)cc2)c1 | – | – | – | < 50% | – | – | – | – | – | – | – |
| CCN(C)C(=O)Oc1cccc(C(=O)/C=C/c2ccc(OC)cc2)c1 | 85.1% | 0.63% | 66.3% | > 50% | 100% | 3.93 µM | 101% | – | – | – | – |
| CCN(C)C(=O)Oc1cccc(C(=O)/C=C/c2ccc(O)cc2)c1 | 49.2% | 5.42% | 17.4% | > 50% | 68% | 4.37 µM | 96.2% | – | – | – | – |
| COc1cc(/C=C/C(=O)CC(=O)/C=C/c2ccc(O)c(OC)c2)ccc1O | – | – | – | – | – | – | – | Active | – | – | – |
| CN(C)C(=O)Oc1cccc(C(=O)/C=C/c2ccc(O)cc2)c1 | 94.6% | 48.3% | 71.8% | > 50% | 96.5 to 96.7% | 0.36 µM | 102% | – | 0.87 µM | 0.52 µM | 0.16 µM |
| CCN(CC)C(=O)Oc1cccc(C(=O)/C=C/c2ccc(O)cc2)c1 | – | – | – | < 50% | – | – | – | – | – | – | – |
| COc1ccc(/C=C/C(=O)c2cccc(OC(=O)N(C)C)c2)cc1 | 74.3% | 0.67% | 20% | > 50% | 95.3% | 3.37 µM | 101% | – | 8.05 µM | – | – |
| CN(C)C(=O)Oc1cccc(/C=C/C(=O)c2ccc(O)cc2)c1 | 46.2% | 4.37% | 11.2% | > 50% | 69.9% | 2.19 µM | 83.9% | – | – | – | – |
| CCN(C)C(=O)Oc1cccc([C@H](C)N(C)C)c1 [RIVASTIGMINE] | 86.6% | 56.4% | 72.7% | – | 94.7% | – | 98.5% | – | – | – | – |
| CN(C)C(=O)Oc1cccc(/C=C/C(=O)c2cccc(O)c2)c1 | 57.1% | 1.03% | 15.1% | > 50% | 82.6% | 1.91 µM | 85.9% | – | – | – | – |
| CN(C)C(=O)Oc1ccc(C(=O)/C=C/c2ccc(O)cc2)cc1 | – | – | – | < 50% | – | – | – | – | – | – | – |
| CN(C)C(=O)Oc1ccc(/C=C/C(=O)c2cccc(O)c2)cc1 | – | – | – | < 50% | – | – | – | – | – | – | – |
| CN(C)C(=O)Oc1cc(OC(=O)N(C)C)cc(C(=O)/C=C/c2ccc(O)cc2)c1 | – | – | – | < 50% | – | – | – | – | – | – | – |
| COc1ccc(/C=C/C(=O)c2ccc(O)cc2)cc1 | – | – | – | < 50% | – | – | – | – | – | – | – |
